Sampled rows, rich in hits. Any-hit rate of the full collection: about 3.1%.
PHOSPHO1 block – PubChem AID 1565 | Phosphoethanolamine/phosphocholine phosphatase (Homo sapiens), Q8TCT1 | recombinant PHOSPHO1, absorbance phosphatase assay | inhibition, % at 13.3 µM | hit rate 1.1% among 290,000; in the data active means inhibition above about 60%
Target sequence (Q8TCT1 whole entry, looked up): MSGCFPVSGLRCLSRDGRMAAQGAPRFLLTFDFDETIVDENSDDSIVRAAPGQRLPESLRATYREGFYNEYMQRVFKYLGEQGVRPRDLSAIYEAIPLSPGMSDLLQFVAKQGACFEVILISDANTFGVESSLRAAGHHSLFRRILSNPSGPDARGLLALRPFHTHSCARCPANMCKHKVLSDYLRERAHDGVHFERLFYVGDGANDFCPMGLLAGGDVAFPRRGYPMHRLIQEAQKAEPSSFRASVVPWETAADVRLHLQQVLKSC
IMP-1 inhibitor – IMP-1 metallo-beta-lactamase inhibitors, primary screen, biochemical, epi-absorbance readout, Pseudomonas aeruginosa enzyme. purified IMP-1, nitrocefin hydrolysis, epi-absorbance fluorescence. metallo-beta-lactamase IMP-1 (Pseudomonas aeruginosa). hit rate 0.45% among 290,000. inhibition, % at 5.6 µM;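 active means inhibition above the mean plus 3 SD of all compounds in the same screening run, cut at about 4.5% in these data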;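 further: 0% = IMP-1 with DMSO and 100% = DMSO wells lacking enzyme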
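System: Purified recombinant IMP-1 metallo-beta-lactamase enzyme | Measured by: Fluorescence quenching readout, ex 480/em 530 nm | Replication: Singlicate | Incubation: 15 min preincubation plus 25 min reaction at 25 °C | Evaluation: Percent inhibition from optical density relative to buffer-blank wells | Benchmarks: DMSO with and without IMP-1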
HCV core dimer – inhibitors of HCV core protein dimerization, primary screen, biochemical, TR-FRET, high-throughput; TR-FRET GST/Flag-core106 dimerization, 1536-well; inhibition, % at 5 µM; hit rate 0.33% among 300,000; AID 1899, 2009;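 active means inhibition above the mean of all tested compounds plus 3 SD, set per screening campaign, cut at about 45% in these data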
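System – GST-tagged and Flag-tagged HCV core protein residues 1-106 · Repeats – one well for each compound · Technique – TR-FRET 671 and 617 nm emission · Doses – one concentration, 5 µM, in 0.5% DMSO · Times – 4 h, 22.5 °C incubation · Also added – Eu donor and XL665 acceptor anti-tag antibodies · Measure – percent inhibition of core106 dimerization signal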
HCV NS3 hel inh – inhibitors of HCV NS3 helicase, primary screen, biochemical, Cy5 molecular beacon fluorescence; Hepatitis C virus NS3 helicase; NS3 helicase DNA unwinding; inhibition, % at 10.9 µM; hit rate 0.56% among 290,000;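 active means inhibition above the mean of all tested compounds plus 3 SD, set per campaign, cut at about 35% in these data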;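 further: 0% = DMSO wells and 100% = thioflavine S control wells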
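Material: hepatitis C virus NS3 helicase domain fragment enzyme; measured by: Cy5 fluorescence, 0 and 60 min reads; control set: DMSO and thioflavine S; incubation: 60 min unwinding reaction at 25 °C after ATP addition; read-out basis: % inhibition from 60/0 min fluorescence ratio, DMSO 0%, thioflavine S 100%; repeats: singlicate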
VIM-2 inh – VIM-2 metallo-beta-lactamase inhibitors, primary screen, biochemical, epi-absorbance readout, Pseudomonas aeruginosa enzyme; purified VIM-2, nitrocefin hydrolysis, epi-absorbance fluorescence; inhibition, % at 5.6 µM; hit rate 0.89% among 290,000;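 active means inhibition above the mean of all tested compounds plus 3 SD, cutoff set per screening run, cut at about 7.5% in these data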;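 further: red hydrolysis product quenches plate fluorescence so inhibitors raise well fluorescence; 0% = enzyme with DMSO and 100% = DMSO without enzyme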
UBC9 SUMO inh – inhibitors of in vitro SUMOylation cascade, primary screen, biochemical, HTRF, uHTS. SUMO-conjugating enzyme UBC9 (Homo sapiens), P63279. HTRF SUMOylation assay, SAE1/SAE2 + UBC9. inhibition, % at 35 µM. hit rate 0.36% among 290,000; in the data active means inhibition above about 50%, passing the limit was not always enough
Target sequence (P63279 whole entry, looked up): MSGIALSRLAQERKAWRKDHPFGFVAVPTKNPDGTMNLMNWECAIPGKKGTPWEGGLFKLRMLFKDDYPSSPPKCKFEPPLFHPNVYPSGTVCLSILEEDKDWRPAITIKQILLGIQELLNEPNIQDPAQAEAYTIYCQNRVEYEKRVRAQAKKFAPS
The depositor's hits bear a star; ! = a repeat was not active.

COc1ccccc1/C=C/C(=O)NNC(=O)c1cccs1 was read as PHOSPHO1 block 4, IMP-1 inhibitor 0, HCV core dimer 3, HCV NS3 hel inh 10, VIM-2 inh 0 and UBC9 SUMO inh -10.
CCOC(=O)N/N=C\c1ccc([N+](=O)[O-])o1 was read as PHOSPHO1 block 8, IMP-1 inhibitor -2, HCV core dimer 3, HCV NS3 hel inh 6, VIM-2 inh -1 and UBC9 SUMO inh -3.
Nc1ccc2oc3ccccc3c2c1 was read as PHOSPHO1 block -11, IMP-1 inhibitor -2, HCV core dimer -7, HCV NS3 hel inh -14, VIM-2 inh -2 and UBC9 SUMO inh 22.
Screening O=C(Nc1ccc(-c2cn3ccccc3n2)cc1)c1cccs1 returned PHOSPHO1 block 28, IMP-1 inhibitor 6.4*, HCV core dimer -6, HCV NS3 hel inh 7, VIM-2 inh -4 and UBC9 SUMO inh 45.
COc1ccc(CC(=O)OCc2cc3ccc(C)cc3[nH]c2=O)cc1 was read as PHOSPHO1 block 61*, IMP-1 inhibitor -3, HCV core dimer 11, HCV NS3 hel inh -6, VIM-2 inh -4 and UBC9 SUMO inh -10.
For Cc1ccc(SC(C)C(=O)Nc2ncn[nH]2)cc1 (stereo unspecified) the results were PHOSPHO1 block -3, IMP-1 inhibitor 39*, HCV core dimer 1, HCV NS3 hel inh 2, VIM-2 inh -6 and UBC9 SUMO inh 7.
For CC(C)(CC(=O)O)CC(=O)N1CCN(c2nc3cc(Cl)ccc3s2)CC1 the results were IMP-1 inhibitor -2, HCV core dimer 8, HCV NS3 hel inh 7, VIM-2 inh -2 and UBC9 SUMO inh 2.
Screening Nc1c(C(=O)NCc2ccco2)c2nc3ccccc3nc2n1CCc1ccc(F)cc1 returned PHOSPHO1 block -1, IMP-1 inhibitor -2, HCV core dimer 3, HCV NS3 hel inh 6, VIM-2 inh -2 and UBC9 SUMO inh 100*.
`CCc1nnc(NC(=O)C2Cc3ccccc3CN2S(=O)(=O)c2cccs2)s1` (stereo unspecified) gave PHOSPHO1 block 31, IMP-1 inhibitor -4, HCV core dimer 59*, HCV NS3 hel inh -3, VIM-2 inh -2 and UBC9 SUMO inh 2.
O=C(CSc1ncccn1)N1CCc2ccccc2C1 was read as PHOSPHO1 block 20, IMP-1 inhibitor -1, HCV core dimer -4, HCV NS3 hel inh -12, VIM-2 inh -4 and UBC9 SUMO inh 14.
CSc1nnc(-c2cccc(NC(=S)NN)c2)o1 was read as PHOSPHO1 block 3, IMP-1 inhibitor -4, HCV core dimer 0, HCV NS3 hel inh 21, VIM-2 inh 9.7* and UBC9 SUMO inh 15.
`COc1ccc(N2CSC3=C(C#N)C(c4cccc(OC)c4OC)CC(=O)N3C2)cc1` (stereo unspecified) gave PHOSPHO1 block 83*, IMP-1 inhibitor -2, HCV core dimer 6, HCV NS3 hel inh 21, VIM-2 inh 1 and UBC9 SUMO inh 13.
Screening COc1ccc(C(=O)NC(=O)COC(=O)c2ccc3ncsc3c2)cc1 returned PHOSPHO1 block -4, IMP-1 inhibitor -4, HCV core dimer -6, HCV NS3 hel inh 9, VIM-2 inh 1 and UBC9 SUMO inh 68*.
`Cc1cccc2c3nc4ccccc4nc3n(C)c12` gave PHOSPHO1 block 26, IMP-1 inhibitor -3, HCV core dimer 4, HCV NS3 hel inh -8, VIM-2 inh 9.7* and UBC9 SUMO inh 0.
Screening COc1cccc(NC(=O)CN(C)C(=O)c2cc3c(s2)CCC3)c1 returned HCV core dimer 59*.
O=C(Nc1cccc2cccnc12)c1ccccc1Cl was read as HCV core dimer 2.
For Nc1nc(SCc2ccc(F)cc2)ns1 the results were PHOSPHO1 block 34, IMP-1 inhibitor -3, HCV core dimer 0, HCV NS3 hel inh -5, VIM-2 inh 0 and UBC9 SUMO inh -1.
Screening Cc1ccc2nc(C)cc(C(=O)OCC(=O)c3ccc(Cl)c([N+](=O)[O-])c3)c2c1 returned PHOSPHO1 block -3, IMP-1 inhibitor 1, HCV core dimer 39, HCV NS3 hel inh 5, VIM-2 inh 2 and UBC9 SUMO inh 12.
For O=C(O)c1ccc2c(c1)C(=O)N(c1cccc(-c3nc4ccccc4s3)c1)C2=O the results were PHOSPHO1 block -25, IMP-1 inhibitor -2, HCV core dimer 11, HCV NS3 hel inh 11, VIM-2 inh -3 and UBC9 SUMO inh 70*.
Screening Cc1ccc(-n2nc3ccc(N)cc3n2)c(C)c1 returned PHOSPHO1 block 30, IMP-1 inhibitor -2, HCV core dimer 10, HCV NS3 hel inh 13, VIM-2 inh 1 and UBC9 SUMO inh 50*.
For CCOc1cc2c(cc1C=O)OC(C)C2 (stereo unspecified) the results were PHOSPHO1 block 12, IMP-1 inhibitor 0, HCV core dimer -15, HCV NS3 hel inh 11, VIM-2 inh 2 and UBC9 SUMO inh 19.
For Cc1c2cc(O)c(=O)cc-2oc2cc(O)c(O)cc12 the results were PHOSPHO1 block 30, IMP-1 inhibitor 6.5*!, HCV core dimer -14, HCV NS3 hel inh 17, VIM-2 inh -1 and UBC9 SUMO inh 92*!.
For C=CCOc1ccccc1/C=c1\sc2nc(=O)c(C)nn2c1=O the results were PHOSPHO1 block -20, IMP-1 inhibitor 9.2*, HCV core dimer 16, HCV NS3 hel inh 17, VIM-2 inh -2 and UBC9 SUMO inh -2.
Screening Cc1cc2c(cc3c(=O)n(CC(=O)NCCCN4CC(C)CC(C)C4)ncn32)s1 (stereo unspecified) returned PHOSPHO1 block 69*, IMP-1 inhibitor -6, HCV core dimer -24, HCV NS3 hel inh 15, VIM-2 inh -1 and UBC9 SUMO inh 20.
`Nc1c(C(=O)Nc2nc3ccccc3s2)sc2nc(-c3cccs3)ccc12` gave PHOSPHO1 block 30, IMP-1 inhibitor -1, HCV core dimer 27, HCV NS3 hel inh 22, VIM-2 inh -1 and UBC9 SUMO inh 7.
`O=C(NCCCn1ccnc1)C1CCCN(S(=O)(=O)c2ccc(F)cc2)C1` (stereo unspecified) gave PHOSPHO1 block 24, IMP-1 inhibitor 0, HCV core dimer -3, HCV NS3 hel inh 11, VIM-2 inh 1 and UBC9 SUMO inh 21.

Screening data from PubChem BioAssay.
